# Data taken from paper PMC4834983 (Journal of medicinal chemistry, 2015).
# What was measured:
# [1] = tested on: suppressors of cytokine signaling (SOCS)3; experiment: Immunoblotting, U251MG glioma cells; type: cell-based, human; conditions: 5 μM
# Method in brief: (§1)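 U251MG cells given 5 μM test compound for 0–24 h. Whole-cell lysates of equal total protein immunoblotted for pErk1/2, Erk1/2, pS-Akt, Akt, pJAK2, JAK2, SOCS3 and PTP1B, with β-actin or GAPDH as loading reference.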
# Stat5:Stat5 = experiment: Cell-free EMSA, EGF-stimulated NIH3T3/hEGFR nuclear extracts, MGFe probe; type: biochemical, mouse; conditions: 5 μM, 30 min pre-incubation
# Method in brief: (§2)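 Nuclear extracts from EGF-stimulated NIH3T3/hEGFR fibroblasts, containing active Stat1, Stat3 and Stat5, preincubated with 5 μM test compound for 30 min at room temperature. Then incubated 30 min with 32P-labelled probe before EMSA: hSIE (Stat1/Stat3 binding) or MGFe (bovine β-casein element; Stat1/Stat5 binding). STAT:DNA bands quantified as percent of control.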
# [2] = tested on: protein tyrosine phosphatase (PTP)1B; experiment: Immunoblotting, U251MG glioma cells; type: cell-based, human; conditions: 5 μM
# Method in brief: as §1
# pErk1/2MAPK [3] = experiment: Immunoblotting, EGF-stimulated NIH3T3/hEGFR fibroblasts; type: cell-based, mouse; conditions: 5 μM pre-treatment
# Method in brief: (§3)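 NIH3T3/hEGFR fibroblasts pretreated with or without 5 μM test compound for 3 h, then stimulated with 1 μg/ml EGF for 12 min. Whole-cell lysates, equal total protein, immunoblotted for pStat1/Stat1, pStat5/Stat5 and pErk1/2/Erk1/2.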
# pStat3 [4] = experiment: Immunoblots of tumor tissue lysates from treated mice; type: in vivo, mouse; conditions: four-to-five cases out of six
# Method in brief: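 After oral dosing, lysates of residual subcutaneous U251MG tumour tissue from treated and 1% DMSO vehicle mice. Immunoblotted for pStat3 and Stat3, with GAPDH as loading reference.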
# pS-Akt = experiment: Immunoblotting, U251MG glioma cells; type: cell-based, human; conditions: 5 μM
# Method in brief: as §1
# Stat3:Stat3 = Stat3:Stat3 (Mus musculus, UniProt P42227); experiment: Cell-free EMSA, nuclear extracts pre-incubated with compound, hSIE probe; type: biochemical; conditions: 5 μM, 30 min pre-incubation, NIH3T3/v-Src nuclear extracts
# Chain of Stat3:Stat3 (P42227 2-770 limits assumed): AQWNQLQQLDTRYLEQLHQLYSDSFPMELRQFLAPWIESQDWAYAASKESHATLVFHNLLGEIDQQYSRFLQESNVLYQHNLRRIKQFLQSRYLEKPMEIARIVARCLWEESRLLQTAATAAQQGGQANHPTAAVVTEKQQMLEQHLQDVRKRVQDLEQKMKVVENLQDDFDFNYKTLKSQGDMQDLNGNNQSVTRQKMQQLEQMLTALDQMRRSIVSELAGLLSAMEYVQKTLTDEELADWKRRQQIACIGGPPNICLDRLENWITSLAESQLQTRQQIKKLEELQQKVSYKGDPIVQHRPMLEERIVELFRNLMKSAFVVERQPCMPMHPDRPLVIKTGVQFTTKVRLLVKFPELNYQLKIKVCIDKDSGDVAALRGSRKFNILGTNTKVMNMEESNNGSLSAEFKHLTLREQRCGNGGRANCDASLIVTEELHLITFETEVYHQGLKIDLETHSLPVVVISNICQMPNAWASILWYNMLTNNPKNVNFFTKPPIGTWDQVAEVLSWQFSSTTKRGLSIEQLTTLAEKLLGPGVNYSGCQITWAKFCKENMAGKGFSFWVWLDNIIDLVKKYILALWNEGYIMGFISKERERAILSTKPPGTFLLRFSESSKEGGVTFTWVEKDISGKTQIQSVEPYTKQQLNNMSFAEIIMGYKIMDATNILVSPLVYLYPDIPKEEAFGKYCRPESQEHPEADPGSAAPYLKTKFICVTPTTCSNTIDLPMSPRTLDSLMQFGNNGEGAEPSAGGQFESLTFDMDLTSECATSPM
# pJAK2 = experiment: Immunoblotting, U251MG glioma cells; type: cell-based, human; conditions: 5 μM
# Method in brief: as §1
# Stat3 = Stat3 DNA-binding activity/EMSA of nuclear extracts from treated glioma cells; type: cell-based, human; conditions: for effect on Stat3 DNA-binding activity in treated tumor cells: 5 μM, glioma cells, EMSA
# [5] = Body weights and signs of toxicity in tumor-bearing mice; type: in vivo; conditions: 2 mg/kg, oral gavage, 33 days
# [6] = tested on: U251MG subcutaneous tumor xenografts; experiment: Subcutaneous glioma xenograft tumor growth; type: in vivo, mouse; conditions: 2 mg/kg, oral gavage, 33 days
# Method in brief: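 Female athymic nude mice, 4 weeks old, injected subcutaneously in the left flank with 7.3 ×10^6 U251MG cells in PBS/matrigel. At 20 days (tumours 170–250 mm3), mice grouped by matched mean tumour size. Dosed 2 mg/kg by oral gavage in 1% DMSO vehicle, three times weekly, for 33 days. Caliper volumes (V = 0.52 × a2 × b) and body weights recorded; paired t test against vehicle.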
# U251MG cells [7] = experiment: BrdU incorporation assay; type: cell-based, human; conditions: 5 μM, at 24 h
# Method in brief: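 U251MG cells on glass coverslips exposed to DMSO or 5 μM test compound for 3–24 h. BrdU (10 micromolar) added for the final 2 h. Fixed in 4% paraformaldehyde for 10 min, stained with anti-BrdU antibody and counterstained with DAPI. Imaged by fluorescence microscopy, and cells counted.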
# pStat5 = experiment: Immunoblotting, EGF-stimulated NIH3T3/hEGFR fibroblasts; type: cell-based, mouse; conditions: 5 μM pre-treatment
# Method in brief: as §3
# G10 cells = experiment: Growth of glioma patient-derived xenograft cells in vitro; type: cell-based; conditions: Homo sapiens, read-out: inhibitory activity against growth of G10 cells
# pYStat3 = experiment: Immunoblotting of pStat3 in treated U251MG cells; type: cell-based, human; conditions: 5 μM, glioma cells, immunoblotting
# Method in brief: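 Whole-cell lysates from U251MG cells given test compound at 5 μM for 0–24 h, or at 0–5 μM for 2 h. Immunoblotted for pY705Stat3 and total Stat3, with GAPDH as loading reference.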
# U251MG cells [8] = experiment: Scratch assay for migration; type: cell-based, human; conditions: 5 μM, 19-h treatment
# Method in brief: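 Sub-confluent U251MG monolayers wounded with pipette tips and treated once with test compound (0–5 μM) or DMSO vehicle. Cells allowed to migrate into the denuded area over 19 h, then imaged by microscopy at 10×.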
# U251MG cells [9] = experiment: Colony survival assay; type: cell-based, human; conditions: 1 μM, treated once
# Method in brief: (§4)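 Cells seeded as single cells at 250 per well and treated once the next day with test compound (0–5 μM) for 72 h. Grown until large colonies were visible: 1 week for NIH3T3, 2 weeks for U251MG. Colonies stained with crystal violet for 4 h and counted.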
# G22 cells [10] = experiment: 3D spheroid assay; type: cell-based, human; conditions: 5 μM, treated once
# pErk1/2MAPK [11] = experiment: Immunoblotting, U251MG glioma cells; type: cell-based, human; conditions: 5 μM
# Method in brief: as §1
# Stat1:Stat1 = target: T1, Stat1:Stat1 (Mus musculus, UniProt P42225); experiment: Cell-free EMSA, EGF-stimulated NIH3T3/hEGFR nuclear extracts; type: biochemical; conditions: 5 μM, 30 min pre-incubation
# T1 sequence (P42225 2-749 limits assumed): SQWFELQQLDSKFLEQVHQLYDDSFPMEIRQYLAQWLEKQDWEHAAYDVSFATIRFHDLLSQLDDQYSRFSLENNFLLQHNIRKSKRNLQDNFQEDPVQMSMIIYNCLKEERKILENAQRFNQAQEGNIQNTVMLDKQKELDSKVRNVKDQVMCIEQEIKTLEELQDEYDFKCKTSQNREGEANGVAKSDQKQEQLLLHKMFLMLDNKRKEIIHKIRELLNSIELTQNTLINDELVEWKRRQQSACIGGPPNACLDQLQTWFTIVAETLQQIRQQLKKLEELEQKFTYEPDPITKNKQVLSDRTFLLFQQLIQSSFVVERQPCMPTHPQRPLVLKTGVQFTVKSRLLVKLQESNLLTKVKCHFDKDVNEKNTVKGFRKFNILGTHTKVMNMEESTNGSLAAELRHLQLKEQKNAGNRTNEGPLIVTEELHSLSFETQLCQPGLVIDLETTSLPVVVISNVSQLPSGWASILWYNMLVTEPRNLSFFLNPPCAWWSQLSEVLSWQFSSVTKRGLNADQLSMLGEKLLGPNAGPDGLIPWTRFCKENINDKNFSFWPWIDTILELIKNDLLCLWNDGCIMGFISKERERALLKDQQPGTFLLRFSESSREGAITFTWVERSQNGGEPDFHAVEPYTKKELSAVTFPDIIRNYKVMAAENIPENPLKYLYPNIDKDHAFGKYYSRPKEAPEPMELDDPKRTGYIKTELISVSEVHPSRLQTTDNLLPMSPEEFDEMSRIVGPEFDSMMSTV
# Method in brief: as §2
# [12] = tested on: c-Myc, Bcl-2, Mcl-1 and Bcl-xL expression; experiment: Immunoblots of Stat3-regulated gene products in U251MG cells; type: cell-based, human; conditions: 5 μM
# Method in brief: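 Whole-cell lysates prepared from U251MG cells given 5 μM test compound for 0–24 h, with 0.025% DMSO as control. Immunoblotted for c-Myc, Bcl-2, Bcl-xL, Mcl-1, pStat3 and Stat3, with GAPDH as loading reference.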
# NIH3T3 cells [13] = experiment: Colony survival assay; type: cell-based, mouse; conditions: 2.5 μM or less
# Method in brief: as §4
# G12 cells = experiment: Growth of glioma patient-derived xenograft cells in vitro; type: cell-based; conditions: Homo sapiens, read-out: inhibitory activity against G12 cell growth
# U251MG cells [14] = experiment: Immunofluorescence staining/confocal microscopy of mitosis; type: cell-based, human; conditions: 15 h treatment
# Method in brief: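 U251MG cells on coverslips synchronised by double thymidine block (2 mM) and released for 9 h. Then given DMSO, 100 nM paclitaxel or 8 μM test compound for 15 h. Fixed in 4% paraformaldehyde, permeabilised with 0.1% digitonin and blocked in 0.2% BSA. Stained with anti-β-tubulin (1:350) and anti-MAP1B (1:300) for 1 h at room temperature, then fluorescent secondaries and DAPI; confocal imaging.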
# G22 cells [15] = experiment: Growth of glioma patient-derived xenograft cells in vitro; type: cell-based; conditions: Homo sapiens, read-out: inhibitory activity against growth of G22 cells
# pStat3 [16] = experiment: Immunoblotting of pStat3 in patient-derived xenograft cells; type: cell-based, human; conditions: 5 μM, 3 h
# Method in brief: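 Glioma patient-derived xenograft G22 cells (DMEM, 5–10% heat-inactivated FBS) given 5 μM test compound for 0–24 h. Whole-cell lysates immunoblotted for pStat3 and Stat3, with GAPDH as loading reference.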
# pStat1 = experiment: Immunoblotting, EGF-stimulated NIH3T3/hEGFR fibroblasts; type: cell-based, mouse; conditions: 5 μM pre-treatment
# Method in brief: as §3
# NIH3T3 cells [17] = experiment: CyQuant cell proliferation assay; type: cell-based, mouse; conditions: 5 μM
# Method in brief: (§5)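 CyQuant DNA-dye proliferation assay on cultured cells after 72 h exposure to test compound. Viability expressed relative to DMSO-treated control cells.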
# U251MG cells [18] = experiment: CyQuant cell proliferation assay; type: cell-based, human; conditions: 5 μM
# Method in brief: as §5
# U251MG cells [19] = experiment: Apoptosis by PARP or caspase cleavage; type: cell-based, human; conditions: 24 or 48 h
compound,measurement,setting,value
C/C=C(\C)C(=O)O[C@H]1C[C@@H](C)[C@]2(O)CC[C@](C)(/C=C3/OC(=O)C(COC(C)=O)=C31)O2 [Compound 6],effect on SOCS3 levels,[1],no effects
same,"effect on Stat5:Stat5 activity, cell-free EMSA",Stat5:Stat5,weak effects
same,effect on PTP1B levels,[2],no effects
same,effect on EGF-stimulated pErk1/2MAPK levels,pErk1/2MAPK [3],no effect
same,pStat3 and Stat3 levels in residual tumor tissues,pStat3 [4],lower
same,effect on pS-Akt levels,pS-Akt,no effects
same,"Stat3:Stat3/DNA-binding activity (complexation), cell-free EMSA",Stat3:Stat3,diminished
same,effect on pJAK2,pJAK2,apparent moderate increase
same,effect on Stat3 DNA-binding activity in treated tumor cells,Stat3,strongly inhibited
same,body weights or obvious signs of toxicity,[5],No significant changes
same,growth of subcutaneous U251MG xenografts,[6],inhibited growth
same,cell proliferation measured by BrdU incorporation,U251MG cells [7],significantly impaired
same,effect on EGF-stimulated pStat5 levels,pStat5,no effect
same,inhibition at 5 µM,G10 cells,45 to 60%
same,effect on pStat3 in treated tumor cells,pYStat3,strongly inhibited
same,migration into the denuded area,U251MG cells [8],slowed migration
same,U251MG colony formation,U251MG cells [9],completely inhibited
same,3D spheroid growth,G22 cells [10],decreased 3D spheroid growth
same,effect on pErk1/2MAPK levels,pErk1/2MAPK [11],no effects
same,"effect on Stat1:Stat1 activity, cell-free EMSA",Stat1:Stat1,weak effects
same,"c-Myc, Bcl-2, Mcl-1 and Bcl-xL expression",[12],down regulated
same,effects on NIH3T3 colony numbers,NIH3T3 cells [13],moderate or none
same,inhibition at 5 µM,G12 cells,25 to 35%
same,chromatid structures and sister-chromatids segregation (mitosis),U251MG cells [14],caused defects
same,inhibition at 5 µM,G22 cells [15],45 to 60%
same,effect on Phospho-Stat3 in G22 cells,pStat3 [16],strongly inhibited
same,effect on EGF-stimulated pStat1 levels,pStat1,no effect
C/C=C(\C)C(=O)OCC1=C2/C(=C\[C@@]3(C)CC[C@](O)(O3)[C@H](C)C[C@@H]2OC(=O)/C(C)=C/C)OC1=O [Compound 38],"Stat3:Stat3/DNA-binding activity (complexation), cell-free EMSA",Stat3:Stat3,diminished
same,effect on Stat3 DNA-binding activity in treated tumor cells,Stat3,suppressed
same,IC50,"Stat3; Homo sapiens, U-251, read-out: IC50 Stat3 DNA-binding activity in treated cells",500 to 2500 nM
same,effect on NIH3T3 growth,NIH3T3 cells [17],inhibited NIH3T3 growth
same,activity against U251MG cell growth,U251MG cells [18],retained or improved the inhibitory potency
same,effect on pStat3 in treated tumor cells,pYStat3,suppressed
"CC(=O)O[C@H]1C(=O)[C@@]2(C)[C@H]([C@H](OC(=O)c3ccccc3)[C@]3(O)C[C@H](OC(=O)[C@H](O)[C@@H](NC(=O)c4ccccc4)c4ccccc4)C(C)=C1C3(C)C)[C@]1(OC(C)=O)CO[C@@H]1C[C@@H]2O [paclitaxel, reference compound]",apoptosis measured by PARP or caspase cleavage,U251MG cells [19],induced apoptosis
same,chromatid structures and sister-chromatids segregation (mitosis),U251MG cells [14],caused strong defects
